Measured values reported in ChEMBL document CHEMBL1122008, “Lipophilic 5'-(alkyl phosphate) esters of 1-beta-D-arabinofuranosylcytosine and its N4-acyl and 2,2'-anhydro-3'-O-acyl derivatives as potential prodrugs” (1982).

Legend:
Type in all cases: functional
Mus musculus [1] = experiment: Antitumor activity against L1210 leukemia in mice (Percent increase in life span.) at the dose of 240 mg/kg (mice surviving 20 or more days)
Outline: (§1)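 Male B6D2F1J mice, groups of 5–9, inoculated ip with 10^5 L1210 cells on day 0. Dosing starts day 1 on a qd×5 or q4d(2,6) schedule. Vehicles are sterile water, pH 7.4 0.05 M potassium phosphate buffer, or 0.4% Tween 80/0.5% CMC/0.9% benzyl alcohol/0.9% saline. %ILS = (T/C − 1)×100 from median survival. Weights taken days 1 and 7.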

Mus musculus [2] = experiment: Antitumor activity against L1210 leukemia in mice (Average weight per mouse on day 1.) at the dose of 180 mg/kg
Outline: (§2)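 Male B6D2F1J mice (5–9 per group) received 10^5 L1210 cells i.p. on day 0 and drug from day 1, given qd×5 or q4d(2,6). Vehicles were sterile water, 0.05 M potassium phosphate pH 7.4, or 0.4% Tween 80/0.5% CMC/0.9% benzyl alcohol/0.9% saline. Read-out is average body weight per mouse (g) on day 1.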

Mus musculus [3] = experiment: Antitumor activity against L1210 leukemia in mice (Average weight per mouse on day 1.) at the dose of 240 mg/kg; outline: as §2
Mus musculus [4] = experiment: Antitumor activity against L1210 leukemia in mice (Percent increase in life span.) at the dose of 180 mg/kg (mice surviving 20 or more days); outline: as §1
Mus musculus [5] = experiment: Antitumor activity against L1210 leukemia in mice (Average 7-day weight change (%)) at the dose of 180 mg/kg
Outline: (§3)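 Male B6D2F1J mice, groups of five to nine, inoculated ip with 10^5 L1210 cells on day 0. Drug treatment started day 1 on qd×5 or q4d(2,6) schedule. Vehicles: ara-C in sterile water; the n-butyl phosphate ester in 0.05 M pH 7.4 potassium phosphate buffer; others as suspensions in 0.4% Tween 80/0.5% low-density CMC/0.9% benzyl alcohol/0.9% saline. Mice weighed days 1 and 7; 7-day weight change given as g/mouse and %.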

Mus musculus [6] = experiment: Antitumor activity against L1210 leukemia in mice (Average 7-day weight change (%)) at the dose of 240 mg/kg; outline: as §3
Mus musculus [7] = experiment: Antitumor activity against L1210 leukemia in mice (Average 7-day weight change) at the dose of 180 mg/kg; outline: as §3
Mus musculus [8] = experiment: Antitumor activity against L1210 leukemia in mice (Average 7-day weight change) at the dose of 240 mg/kg; outline: as §3

`CCCCCCCCCCCCCC(=O)O[C@H]1[C@@H]2Oc3nc(=N)ccn3[C@@H]2O[C@@H]1COP(=O)(O)OCCCC` showed an ILS at 240 mg/kg (Mus musculus [1]) of 112%, an Average weight (Mus musculus [2]) of 23.2 g mouse-1 and an Average weight (Mus musculus [3]) of 23.4 g mouse-1. It also gave an ILS at 180 mg/kg (Mus musculus [4]) of 100%, a Weight change (Mus musculus [5]) of -11% and a Weight change (Mus musculus [6]) of -17%. It also gave a Weight change (Mus musculus [7]) of -2.6 g mouse-1 and a Weight change (Mus musculus [8]) of -4 g mouse-1.
